Assay results as given in ChEMBL document CHEMBL3792314, “Synthesis, characterization and biological evaluation of benzothiazoles and tetrahydrobenzothiazoles bearing urea or thiourea moieties as vasorelaxants and inhibitors of the insulin releasing process” (Eur J Med Chem, 2016).
One block for each molecule: values may come before it.

Experiments:
Thoracic aorta [1] = assay: Vasorelaxant activity in Wistar rat endothelium-intact thoracic aortic rings assessed relaxation of 30 mM KCl-induced contraction; format: functional
In short: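 Endothelium-intact thoracic aortic rings from female Wistar rats (180–220 g), equilibrated 75 min under 1.8–2.0 g tension, pH 7.4, isometric force transducer. After stable 30 mM KCl plateau (about 15 min), cumulative addition at 1, 10, 30, 50, 100 µM, or 0.1–100 µM for some compounds. EC50 = concentration giving 50% relaxation; mean ± SEM of 4–6 experiments.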

Thoracic aorta [2] = assay: Vasorelaxant activity in Wistar rat endothelium-denuded thoracic aortic rings assessed relaxation of 30 mM KCl-induced contraction; format: functional
Thoracic aorta [3] = assay: Vasorelaxant activity in Wistar rat thoracic aortic rings assessed relaxation of 30 mM KCl-induced contraction in presence of KATP channel blocker glibenclamide; format: functional
In short: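 Female Wistar rat thoracic aorta rings under 1.8–2.0 g resting tension, pH 7.4. Glibenclamide 10 μM present continuously in bath. Contraction by 30 mM KCl, then cumulative compound addition. EC50 = concentration relaxing the KCl contraction by 50%. Mean ± SEM, n = 3–5.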

Thoracic aorta [4] = assay: Vasorelaxant activity in Wistar rat thoracic aortic rings assessed relaxation of 80 mM KCl-induced contraction; format: functional
In short: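 Female Wistar rat (180–220 g) thoracic aortic rings equilibrated 75 min at 1.8–2.0 g tension, pH 7.4. Depolarized with 80 mM KCl, then compounds added cumulatively. EC50 = concentration giving 50% relaxation of the 80 mM KCl contraction. Mean ± SEM, n = 4–5.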

[5] = Inhibition of glucose-induced insulin secretion from Wistar rat pancreatic islets assessed as residual insulin release at 50 uM after 90 mins by radioimmunological assay; format: functional, Pancreatic islet
In short: (§1)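 Islets from adult fed Wistar rats, groups of 10 from the same batch. Preincubated 30 min at 37°C in bicarbonate salt medium with 2.8 mM glucose and 0.5% dialysed albumin, gassed O2/CO2 95:5. Then incubated 90 min at 37°C with 16.7 mM glucose plus compound. Insulin measured by radioimmunoassay against rat insulin standard. Residual secretion expressed as % of drug-free 16.7 mM glucose control.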

[6] = Inhibition of glucose-induced insulin secretion from Wistar rat pancreatic islets assessed as residual insulin release at 10 uM after 90 mins by radioimmunological assay; format: functional, Pancreatic islet; in short: as §1
[7] = Inhibition of glucose-induced insulin secretion from Wistar rat pancreatic islets assessed as residual insulin release at 1 uM after 90 mins by radioimmunological assay; format: functional, Pancreatic islet; in short: as §1

SMILES: CCc1ccc2nc(NC(=O)NC(C)C)sc2c1
EC50 (Thoracic aorta [1]): 24.4 µM

SMILES: CCCCCNC(=O)Nc1nc2ccc(C#N)cc2s1
EC50 (Thoracic aorta [1]): 14.8 µM

SMILES: CC(N/C(=N\C#N)Nc1ccncc1)C(C)(C)C (stereo not drawn) [PINACIDIL ANHYDROUS]
EC50 (Thoracic aorta [1]): 0.39 µM | EC50 (Thoracic aorta [3]): 8.02 µM | EC50 (Thoracic aorta [4]): 92.1 µM | Activity [5]: 88.8% | Residual insulin release (% of control) [7]: 97.7%

SMILES: CC1=Nc2ccc(Cl)cc2S(=O)(=O)N1 [DIAZOXIDE]
EC50 (Thoracic aorta [1]): 23.7 µM | EC50 (Thoracic aorta [2]): 23.2 µM | EC50 (Thoracic aorta [3]): > 100 µM | EC50 (Thoracic aorta [4]): > 100 µM | Activity [5]: 26.7% | Residual insulin secretion (% of glucose control) [6]: 73.9% | Residual insulin release (% of control) [7]: 87.5%

SMILES: Cc1ccc2nc(NC(=S)NC3CCCCC3)sc2c1
EC50 (Thoracic aorta [1]): 52.1 µM

SMILES: CCCCCNC(=O)Nc1nc2ccc([N+](=O)[O-])cc2s1
EC50 (Thoracic aorta [1]): 2.11 µM | EC50 (Thoracic aorta [2]): 4.75 µM | EC50 (Thoracic aorta [3]): 19.6 µM | EC50 (Thoracic aorta [4]): 14.2 µM

SMILES: O=[N+]([O-])c1cccc(NC(=S)Nc2nc3c(s2)CCCC3)c1
EC50 (Thoracic aorta [1]): > 100 µM

SMILES: CC(C)(C)NC(=O)Nc1nc2c(s1)CCCC2
EC50 (Thoracic aorta [1]): 75.2 µM

SMILES: CC(C)NC(=S)Nc1nc2c(s1)CCCC2
EC50 (Thoracic aorta [1]): > 100 µM

SMILES: CC(C)NC(=O)Nc1nc2c(s1)CCCC2
EC50 (Thoracic aorta [1]): 47.6 µM

SMILES: N#Cc1ccc(NC(=S)Nc2nc3c(s2)CCCC3)cc1
EC50 (Thoracic aorta [1]): > 100 µM

SMILES: CC(C)(C)NC(=O)Nc1nc2ccc([N+](=O)[O-])cc2s1
EC50 (Thoracic aorta [1]): 10.8 µM | EC50 (Thoracic aorta [2]): 14.8 µM | EC50 (Thoracic aorta [3]): 19.5 µM | EC50 (Thoracic aorta [4]): 31 µM | Activity [5]: 11.77% | Residual insulin secretion (% of glucose control) [6]: 30.98% | Residual insulin release (% of control) [7]: 83.52%

SMILES: N#Cc1ccc(NC(=O)Nc2nc3c(s2)CCCC3)cc1
EC50 (Thoracic aorta [1]): > 100 µM

SMILES: CC(C)NC(=O)Nc1nc2ccc([N+](=O)[O-])cc2s1
EC50 (Thoracic aorta [1]): 15.7 µM | EC50 (Thoracic aorta [2]): 17.8 µM | EC50 (Thoracic aorta [4]): 36.4 µM | Activity [5]: 8.52% | Residual insulin secretion (% of glucose control) [6]: 62.03%

The next lines start with results.

EC50 (Thoracic aorta [1]): > 100 µM
SMILES: O=C(Nc1ccc(Cl)c(C(F)(F)F)c1)Nc1nc2c(s1)CCCC2

EC50 (Thoracic aorta [1]): 13 µM | EC50 (Thoracic aorta [2]): 12.1 µM | EC50 (Thoracic aorta [3]): 23.3 µM | EC50 (Thoracic aorta [4]): 26.9 µM
SMILES: CC(C)(C)NC(=O)Nc1nc2ccc(Br)cc2s1
Activity [5]: 15.89% | Residual insulin secretion (% of glucose control) [6]: 77.97%

EC50 (Thoracic aorta [1]): > 100 µM
SMILES: Cc1ccc2nc(NC(=S)NCc3ccccc3)sc2c1

EC50 (Thoracic aorta [1]): 64.2 µM
SMILES: O=C(NCc1ccccc1)Nc1nc2ccc(Br)cc2s1
Activity [5]: 17.85% | Residual insulin secretion (% of glucose control) [6]: 82.97%

EC50 (Thoracic aorta [1]): > 100 µM
SMILES: CCc1ccc2nc(NC(=O)NCc3ccccc3)sc2c1

EC50 (Thoracic aorta [1]): > 100 µM
SMILES: O=C(Nc1ccc(Cl)cc1)Nc1nc2c(s1)CCCC2

EC50 (Thoracic aorta [1]): > 100 µM
SMILES: CCc1ccc2nc(NC(=O)Nc3ccc(C(F)(F)F)cc3Cl)sc2c1

EC50 (Thoracic aorta [1]): 54.3 µM
SMILES: O=C(Nc1nc2ccc([N+](=O)[O-])cc2s1)Nc1ccc(C(F)(F)F)cc1Cl

EC50 (Thoracic aorta [1]): > 100 µM
SMILES: O=C(Nc1nc2ccccc2s1)Nc1ccc(C(F)(F)F)cc1Cl

EC50 (Thoracic aorta [1]): > 100 µM
SMILES: N#Cc1ccc(NC(=O)Nc2nc3ccc(Br)cc3s2)cc1
Activity [5]: 10.68% | Residual insulin secretion (% of glucose control) [6]: 11.03% | Residual insulin release (% of control) [7]: 60.5%

EC50 (Thoracic aorta [1]): 18.5 µM
SMILES: Cc1ccc2nc(NC(=O)NC(C)C)sc2c1

EC50 (Thoracic aorta [1]): > 100 µM
SMILES: O=C(Nc1nc2ccc(Br)cc2s1)Nc1ccc(C(F)(F)F)cc1Cl

EC50 (Thoracic aorta [1]): > 100 µM
SMILES: CCc1ccc2nc(NC(=S)NCc3ccccc3)sc2c1

EC50 (Thoracic aorta [1]): > 100 µM
SMILES: CCc1ccc2nc(NC(=S)Nc3cccc([N+](=O)[O-])c3)sc2c1

EC50 (Thoracic aorta [1]): 25.3 µM
SMILES: CCc1ccc2nc(NC(=O)NC(C)(C)C)sc2c1

EC50 (Thoracic aorta [1]): 22.8 µM
SMILES: CC(C)NC(=O)Nc1nc2ccc(Br)cc2s1

EC50 (Thoracic aorta [1]): 35.5 µM
SMILES: CC(C)NC(=O)Nc1nc2ccccc2s1

EC50 (Thoracic aorta [1]): 2.78 µM | EC50 (Thoracic aorta [2]): 4.66 µM | EC50 (Thoracic aorta [3]): 15.6 µM | EC50 (Thoracic aorta [4]): 15 µM
SMILES: CC(C)(C)NC(=O)Nc1nc2ccc(C#N)cc2s1
